In PMC6119551 (Neuropharmacology, 2018):

Legend:
male rats [1] = test: Back muscle contractions; format: in vivo, rat; settings: sc; for Doses significantly increasing summed BMC vs vehicle: rats, Bonferroni p<0.05; for Rat BMC ED50: summed BMC over 2 h, rising phase of dose-effect function
Summary of the method: (§1)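 Male Sprague-Dawley rats (250–300 g) with ≥2 weeks of acclimation, one sc injection per weekly session of saline or one of 4 doses (1.0 mL/kg), N=9/group. Dose ranges were 0.03–1.0, 0.01–0.3 or 0.1–3.0 mg/kg depending on compound. WDS and BMC were counted by a non-blind rater in eight 90-s periods every 15 min and summed. ED50 came from nonlinear regression of score versus log dose on the rising phase.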

male rats [2] = test: Wet dog shakes; format: in vivo, rat; settings: sc; for Doses significantly increasing summed WDS vs vehicle: Bonferroni p<0.05
Summary of the method: as §1

human 5-HT2A receptors [3] = biological target: T1, human 5-HT2A receptors (Homo sapiens, UniProt P28223); test: Calcium mobilization, HEK293 cells expressing human 5-HT2A; format: cell-based; settings: for Emax: HEK293, read-out: 5-HT2A Mobilization of Calcium %Emax; for Fold more potent than NBOMe counterpart in 5-HT2A-mediated calcium mobilization: 2C-C vs 25C-NBOMe, 2C-I vs 25I-NBOMe
T1 sequence (P28223 whole entry): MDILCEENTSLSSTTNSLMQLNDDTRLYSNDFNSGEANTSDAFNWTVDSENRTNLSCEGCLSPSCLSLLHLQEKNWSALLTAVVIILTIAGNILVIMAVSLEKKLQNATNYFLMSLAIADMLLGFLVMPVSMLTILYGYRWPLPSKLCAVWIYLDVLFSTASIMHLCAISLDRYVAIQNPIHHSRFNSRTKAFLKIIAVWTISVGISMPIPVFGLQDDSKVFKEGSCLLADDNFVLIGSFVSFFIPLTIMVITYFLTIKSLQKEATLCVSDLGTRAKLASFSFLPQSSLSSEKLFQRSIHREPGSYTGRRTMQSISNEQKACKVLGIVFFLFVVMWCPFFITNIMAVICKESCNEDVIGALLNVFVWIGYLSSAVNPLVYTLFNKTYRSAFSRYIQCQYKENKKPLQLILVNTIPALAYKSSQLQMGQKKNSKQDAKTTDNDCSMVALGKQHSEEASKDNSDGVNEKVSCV

mice [4] = settings: ref Gatch et al., 2017; cited from earlier work
male rats [5] = test: Body temperature via implanted transponder; format: in vivo, rat; settings: sc, all doses tested, 15-120 min post-injection
human 5-HT2C receptors = biological target: T2, human 5-HT2C receptors (Homo sapiens, UniProt P28335); test: Calcium mobilization, HEK293 cells expressing human 5-HT2C; format: cell-based; settings: for Emax: HEK293, read-out: 5-HT2C Mobilization of Calcium % Emax
T2 sequence (P28335 33-458): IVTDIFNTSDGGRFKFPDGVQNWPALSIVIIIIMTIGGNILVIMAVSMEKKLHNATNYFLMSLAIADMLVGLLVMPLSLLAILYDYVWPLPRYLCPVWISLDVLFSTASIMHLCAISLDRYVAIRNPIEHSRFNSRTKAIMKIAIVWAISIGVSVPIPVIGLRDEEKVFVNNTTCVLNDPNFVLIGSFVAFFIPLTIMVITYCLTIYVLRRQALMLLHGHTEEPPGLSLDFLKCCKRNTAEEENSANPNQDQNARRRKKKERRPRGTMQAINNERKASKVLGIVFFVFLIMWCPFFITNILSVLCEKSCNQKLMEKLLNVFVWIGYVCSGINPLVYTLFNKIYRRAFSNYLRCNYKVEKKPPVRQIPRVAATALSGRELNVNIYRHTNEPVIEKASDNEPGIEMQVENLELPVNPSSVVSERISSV

[6] = biological target: 5-HT2A receptors in rat brain tissue (Rattus norvegicus, UniProt P14842); test: [3H]M100907 radioligand binding in rat brain tissue
Chain of 5-HT2A receptors in rat brain tissue (P14842 whole entry): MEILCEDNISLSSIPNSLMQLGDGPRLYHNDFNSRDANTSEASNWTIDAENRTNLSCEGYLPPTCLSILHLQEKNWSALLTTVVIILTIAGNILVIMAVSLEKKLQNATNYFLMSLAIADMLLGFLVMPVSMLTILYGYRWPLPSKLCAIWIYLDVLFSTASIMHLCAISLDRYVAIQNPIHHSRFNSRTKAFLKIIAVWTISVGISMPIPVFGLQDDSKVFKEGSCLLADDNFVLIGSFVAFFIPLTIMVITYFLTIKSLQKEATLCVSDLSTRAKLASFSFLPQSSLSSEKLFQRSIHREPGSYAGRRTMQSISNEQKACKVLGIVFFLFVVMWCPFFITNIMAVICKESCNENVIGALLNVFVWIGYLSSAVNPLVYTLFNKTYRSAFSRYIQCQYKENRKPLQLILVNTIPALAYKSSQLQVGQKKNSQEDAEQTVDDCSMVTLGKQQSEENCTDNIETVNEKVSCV

human 5-HT2A receptors [7] = biological target: T1, human 5-HT2A receptors; settings: 25C-NBOMe vs 2C-C, 25I-NBOMe vs 2C-I; ref Rickli et al., 2015; cited from earlier work
mice [8] = settings: sc, ref Halberstadt and Geyer, 2014; cited from earlier work
5-HT2A = settings: ref Marek and Aghajanian, 1994; cited from earlier work
male rats [9] = test: M100907 antagonism of agonist-induced WDS and BMC; format: in vivo, rat
Summary of the method: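 Male Sprague-Dawley rats got sc M100907 (0.1 mg/kg in 1:9 DMSO:saline) or its vehicle 30 min before sc agonist or saline, with agonists at fixed doses of 0.03–1.0 mg/kg. Summed WDS and BMC came from eight 90-s observations at 15-min intervals by a non-blind rater. Rats were tested weekly, N=9/group, by Bonferroni comparison with Veh/Veh.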

[10] = ref Eshleman et al. (2014); cited from earlier work
5-HT2A receptor [11] = settings: ref Eshleman et al. (2014); cited from earlier work
5-HT2A receptor [12] = settings: ref Eshleman et al. (2014); cited from earlier work; remark: listed apart in the source
rats = settings: cited from earlier work
[13] = 0.1 mg/kg M100907 30 min before 0.03 mg/kg 25C-NBOMe
[14] = 0.1 mg/kg M100907 30 min before 0.1 mg/kg 25I-NBOMe
[15] = 0.1 mg/kg M100907 30 min before 0.3 mg/kg 2C-C
[16] = 0.1 mg/kg M100907 30 min before 1.0 mg/kg 2C-I
[17] = 0.1 mg/kg M100907 30 min before 1.0 mg/kg DOI sc

Row | SMILES | Doses significantly increasing summed BMC vs vehicle (male rats [1]) | Rat BMC ED50 (male rats [1]) [mg/kg] | Doses significantly increasing summed WDS vs vehicle (male rats [2]; rats) | EC50 (human 5-HT2A receptors [3]) [nM] | Emax (human 5-HT2A receptors [3]) [%] | Effect on locomotor activity (mice [4]) | Effect on body temperature (male rats [5]) | EC50 (human 5-HT2C receptors) [nM] | Emax (human 5-HT2C receptors) [%] | IC50 [6] [nM] | Fold greater affinity for human 5-HT2A receptors than 2C counterpart (human 5-HT2A receptors [7]) [fold] | ED50 in the head twitch assay (mice [8]) [mg/kg] | Functional activity in the [3H]AA assay (5-HT2A receptor [11]) | Fold more potent than NBOMe counterpart in 5-HT2A-mediated calcium mobilization (human 5-HT2A receptors [3]) [fold] | Functional activity in the IP assay (5-HT2A receptor [12]) | also measured
1 | COc1cc(CCNCc2ccccc2OC)c(OC)cc1I [Compound 25I-NBOMe, 2-(4-iodo-2,5-dimethoxyphenyl)-N-[(2-methoxyphenyl)methyl]ethanamine] | increases in contractions occurred after the 0.03, 0.1, and 0.3 mg/kg doses | 0.037 ± 0.011 | Significant increases in shakes occured after the 0.1 and 0.3 mg/kg doses | 34.7 ± 4.2 | 108 | dose-dependently reduced locomotor activity | did not significantly alter body temperature at any dose tested | 88.9 ± 11 | 70 | 3.9 ± 0.4 | 6 | 0.08 | – | – | – | Fold more potent than 2C counterpart in inducing WDS (male rats [2]; rats, 25C-NBOMe vs 2C-C, 25I-NBOMe vs 2C-I): 10 fold; Rat WDS ED50 (male rats [2]; summed WDS over 2 h, rising phase of dose-effect function): 0.062 ± 0.026 mg/kg; Fold more potent than 2C-I at eliciting head twitch behavior (mice [8]): about 10 fold
2 | COc1cccc([C@H](O)C2CCN(CCc3ccc(F)cc3)CC2)c1OC [Compound M100907, (R)-(2,3-dimethoxyphenyl){1-[2-(4-fluorophenyl)ethyl]-4-piperidinyl}methanol] | – | – | – | – | – | – | – | – | – | – | – | – | – | – | – | Selectivity for 5-HT2A over 5-HT2C and other receptor subtypes (5-HT2A): more than 100 fold; Effect on BMC induced by 25C-NBOMe (male rats [9]; [13]): significantly decreased; Effect on WDS induced by 25C-NBOMe (male rats [9]; [13]): significantly decreased WDS; Effect on BMC induced by 25I-NBOMe (male rats [9]; [14]): decreased; Effect on WDS induced by 25I-NBOMe (male rats [9]; [14]): decreased WDS; Effect on BMC induced by 2C-C (male rats [9]; [15]): decreased; Effect on WDS induced by 2C-C (male rats [9]; [15]): decreased WDS; Effect on BMC induced by 2C-I (male rats [9]; [16]): decreased; Effect on WDS induced by 2C-I (male rats [9]; [16]): decreased WDS; Effect on BMC induced by DOI (male rats [9]; [17]): significantly decreased shakes and contractions; Effect on WDS induced by DOI (male rats [9]; [17]): significantly decreased shakes and contractions
3 | COc1cc(CC(C)N)c(OC)cc1I (stereo not drawn) [DOI, 1-(4-iodo-2,5-dimethoxyphenyl)propan-2-amine, reference compound] | significant increases in both behaviors occurring after 0.1, 0.3, and 1.0 mg/kg | – | significant increases in both behaviors occurring after 0.1, 0.3, and 1.0 mg/kg | – | 109 | – | no significant effects on body temperature at any dose tested | 47.7 ± 3 | 50 | 56.1 ± 4.9 | – | – | – | – | – | –
4 | COc1cc(CCN)c(OC)cc1Cl [Compound 2C-C, 2-(4-chloro-2,5-dimethoxyphenyl)ethanamine] | Significant stimulation of both behaviors occurred after administration of 0.3, 1.0, and 3.0 mg/kg doses | – | Significant stimulation of both behaviors occurred after administration of 0.3, 1.0, and 3.0 mg/kg doses | 4.57 ± 0.5 | 95 | – | failed to significantly alter body temperature at any dose tested | 77.6 ± 5.5 | 29 | 308 ± 21.6 | – | – | full agonist | 13 | full agonist | Substitution for MDMA in drug discrimination [10]: fully substitutes
5 | COc1cc(CCNCc2ccccc2OC)c(OC)cc1Cl [Compound 25C-NBOMe, 2-(4-chloro-2,5-dimethoxyphenyl)-N-[(2-methoxyphenyl)methyl]ethanamine] | stimulation of contractions occured after 0.03, 0.1 and 0.3 mg/kg doses | – | Significant stimulation of shaking behavior occured after 0.03 and 0.1 mg/kg doses | 61.7 ± 3.5 | 104 | dose-dependently reduced locomotor activity | did not significantly alter body temperature at any dose tested | 178 ± 25 | 60 | 8.7 ± 1 | 18 | – | – | – | – | DOM-appropriate responding (rats; dose of 0.03 mg/kg, ref Gatch and colleagues (2017)): < 20%; Substitution for DOM in drug discrimination (rats; ip, ref Gatch et al., 2017): fully substituted; Substitution for MDMA in drug discrimination (rats; ip, ref Gatch et al., 2017): only partially substituting
6 | COc1cc(CCN)c(OC)cc1I [Compound 2C-I, 2-(4-iodo-2,5-dimethoxyphenyl)ethanamine] | increases in BMC occurred after 0.3, 1.0, and 3.0 mg/kg doses | 0.192 ± 0.060 | Significant stimulation of shaking behavior ocurred after 1.0 and 3.0 mg/kg doses | 3.97 ± 0.7 | 89 | – | failed to alter body temperature at any dose tested | 47.2 ± 6.7 | 28 | 125 ± 13 | – | 0.83 | antagonist | 8 | agonist | Substitution for prototypical hallucinogens like LSD in drug discrimination [10]: fully substitutes
